# Reference: ChEMBL document CHEMBL1124745, “Acyclic purine phosphonate analogues as antiviral agents. Synthesis and structure-activity relationships” (J Med Chem, 1990)
# Assays:
# [1] = Evaluated for the dissociation constant; assay type: ADME; conditions: read-out: pKa2
# Human alphaherpesvirus 1 [2] = assay: Evaluated for the antiviral activity against Herpes simplex virus type 1 (HSV-1) strain BWS by the plaque reduction assay; assay type: functional; conditions: read-out: ID50 (the source's name)
# In short: (§1)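 Plaque reduction in Vero cells: about 50 PFU HSV per well adsorbed 1 h with intermittent shaking. Inoculum removed; 10% EMEM with 2-fold drug dilutions added in triplicate, with no-drug virus controls. 48 h at 37 °C, 5% CO2, then Giemsa stain and plaque count. ID50 is the concentration giving 50% plaque reduction versus control.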
# Human alphaherpesvirus 2 [3] = assay: Evaluated for the antiviral activity against Herpes simplex virus type 2 (HSV-2) strain G by the plaque reduction assay; assay type: functional; conditions: read-out: ID50 (the source's name); in short: as §1
# Vero = assay: Evaluated for the antiviral activity against Vero cells by proliferation assays (in uninfected cells); assay type: functional; conditions: Chlorocebus sabaeus, read-out: ID50 (the source's name)
# In short: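 Cell proliferation assay in uninfected Vero cells; ID50 in µg/mL.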
# guanylate kinase = assay: Evaluated for the kinetic parameter Km, with bovine brain guanylate kinase.; assay type: ADME, Bos taurus; conditions: cattle
# [4] = Evaluated for the rate of phosphorylation with bovine brain guanylate kinase.; assay type: ADME, Bos taurus; conditions: cattle
# CCRF-CEM [5] = assay: Evaluated for the anticellular activity against CEM cells; assay type: functional; conditions: Homo sapiens, read-out: ID50 (the source's name)
# In short: (§2)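 CEM cells, uninfected; cell count by dye exclusion; ID50 in µg/mL.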
# Human betaherpesvirus 5 [6] = assay: Evaluated for the antiviral activity against Human cytomegalovirus (HCMV) strain AD-169 by the plaque reduction assay; assay type: functional; conditions: read-out: ID50 (the source's name)
# In short: (§3)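 HCMV AD169 grown and titered at 37 °C in MRC-5 human embryonic lung diploid cells. Plaque reduction assay in MRC-5 with 2-fold drug dilutions in triplicate and no-drug virus controls. ID50 is the concentration reducing plaques by 50% versus control.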
# Human alphaherpesvirus 1 [7] = assay: (§4) Evaluated for the antiviral activity against Herpes simplex virus type 1 (HSV-1).; assay type: organism-based; conditions: read-out: ID50 (the source's name); in short: as §1
# [8] = system: Human immunodeficiency virus 1; assay: Evaluated for the antiretroviral activity against Human immunodeficiency virus type 1; assay type: functional; conditions: read-out: ID50 (the source's name)
# In short: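 CEM-F cells infected with about 30 TCID50 of HIV (LAV strain) for 45 min at 37 °C. Compound added at various concentrations, then 8-day incubation. p24 gag protein in culture supernatant measured by enzyme-capture ELISA. ID50 (µg/mL) is the dose inhibiting 50% of virus expression.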
# [9] = system: Rauscher murine leukemia virus; assay: Evaluated for the antiretroviral activity against Rauscher murine leukemia virus (R-MuLV); assay type: functional; conditions: read-out: ID50 (the source's name)
# In short: (§5)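 Rauscher murine leukemia virus tested by UV-XC plaque assay; ID50 in µg/mL.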
# Human alphaherpesvirus 2 [10] = assay: Evaluated for the antiviral activity against Herpes simplex virus type 2 (HSV-2) with strain G by the plaque reduction assay; assay type: functional; conditions: read-out: ID50 (the source's name); in short: as §1
# Bos taurus = species on record: Bos taurus; assay: Evaluated for the rate of phosphorylation with bovine brain guanylate kinase; assay type: ADME; conditions: cattle, in vivo
# Human betaherpesvirus 5 [11] = assay: Evaluated for the antiviral activity against Human cytomegalovirus (HCMV) with strain AD-169 by the plaque reduction assay; assay type: functional; conditions: read-out: ID50 (the source's name); in short: as §3
# CCRF-CEM [12] = assay: Evaluated for the anticellular activity against CEM cells by dye-exclusion method; assay type: functional; conditions: Homo sapiens, read-out: ID50 (the source's name); in short: as §2
# Human alphaherpesvirus 1 [13] = assay: as §4; assay type: functional; conditions: read-out: ID50 (the source's name); in short: as §1
# [14] = system: Rauscher murine leukemia virus; assay: Evaluated for the antiretroviral activity against Rauscher-murine leukemia virus (R-MuLV); assay type: functional; conditions: read-out: ID50 (the source's name); in short: as §5
# [15] = Evaluated for the second dissociation constant; assay type: ADME; conditions: read-out: pKa2
SMILES,pKa [1],IC50 (Human alphaherpesvirus 1 [2]),IC50 (Human alphaherpesvirus 2 [3]),IC50 (Vero),Km (guanylate kinase),IC50 [8],also measured
Nc1nc(O)c2ncn(CCCC(F)(F)P(=O)(O)O)c2n1,5.52,> 100 µg/mL,> 100 µg/mL,100 µg/mL,,,
Nc1nc(O)c2ncn(CCCOCP(=O)(O)O)c2n1,,65.5 µg/mL,> 100 µg/mL,76 µg/mL,4.7 mM,7.8 µg/mL,Relative Vmax [4]: 0.0024; IC50 (CCRF-CEM [5]): > 100 µg/mL; IC50 (Human betaherpesvirus 5 [6]): 6 µg/mL; IC50 (Human alphaherpesvirus 1 [7]): 65.5 µg/mL; IC50 [9]: 0.04 µg/mL
Nc1nc(O)c2ncn(CCCCP(=O)(O)O)c2n1,7.08,> 100 µg/mL,,100 µg/mL,,,IC50 (Human alphaherpesvirus 2 [10]): > 100 µg/mL
Nc1nc(O)c2ncn(CCSCP(=O)(O)O)c2n1,6.59,> 100 µg/mL,> 100 µg/mL,100 µg/mL,,,
CC(COCP(=O)(O)O)n1cnc2c(O)nc(N)nc21 (stereo not drawn),,2.92 µg/mL,,60 µg/mL,3.9 mM,8.4 µg/mL,Relative Vmax (Bos taurus): 0.073; IC50 (Human betaherpesvirus 5 [11]): 0.4 µg/mL; IC50 (Human alphaherpesvirus 1 [7]): 3 µg/mL; IC50 (Human alphaherpesvirus 2 [10]): 3.29 µg/mL; IC50 (CCRF-CEM [12]): > 100 µg/mL
Nc1nc2c(ncn2COCCP(=O)(O)O)c(=O)[nH]1,6.76,> 100 µg/mL,,100 µg/mL,,,IC50 (Human alphaherpesvirus 1 [7]): > 145 µg/mL; IC50 (Human alphaherpesvirus 2 [10]): > 100 µg/mL
Nc1nc(O)c2ncn(CCCCOCP(=O)(O)O)c2n1,,> 100 µg/mL,> 100 µg/mL,100 µg/mL,,,IC50 (Human alphaherpesvirus 1 [7]): > 145 µg/mL
Nc1ncnc2c1ncn2CCCOCP(=O)(O)O,,> 100 µg/mL,> 100 µg/mL,100 µg/mL,,,
Nc1nc2c(ncn2[C@H]2C[C@H](O)[C@@H](COP(=O)(O)O)O2)c(=O)[nH]1,,,,,1.2 mM,,Relative Vmax [4]: 14
Nc1nc2c(ncn2COCCO)c(=O)[nH]1 [ACYCLOVIR],,0.5 µg/mL,2.4 µg/mL,100 µg/mL,,,IC50 (Human betaherpesvirus 5 [6]): 38.4 µg/mL
Nc1ncnc2c1ncn2CCOCP(=O)(O)O [ADEFOVIR],,21 µg/mL,9.4 µg/mL,> 100 µg/mL,,3 µg/mL,IC50 (Human betaherpesvirus 5 [6]): 0.93 µg/mL; IC50 [9]: 0.05 µg/mL; IC50 (CCRF-CEM [12]): > 100 µg/mL
Nc1nc2c(ncn2[C@@H]2O[C@H](COP(=O)(O)O)[C@H](O)[C@@H]2O)c(=O)[nH]1 [E626],,,,,3.3 mM,,Relative Vmax [4]: 100
Nc1nc2c(ncn2CCOCP(=O)(O)O)c(=O)[nH]1 [GS-438],6.52,0.08 µg/mL,0.69 µg/mL,5 µg/mL,2.7 mM,> 10 µg/mL,Relative Vmax [4]: 0.11; IC50 (CCRF-CEM [5]): 10 µg/mL; IC50 (Human betaherpesvirus 5 [6]): 0.04 µg/mL; IC50 (Human alphaherpesvirus 1 [13]): 0.1 µg/mL; IC50 [14]: 0.001 µg/mL
Cc1cn([C@H]2C[C@H](O)[C@@H](COP(=O)(O)O)O2)c(=O)[nH]c1=O [THYMIDINE MONOPHOSPHATE],,,,,,,pKa [15]: 6.5
Cc1cn([C@H]2C[C@H](N=[N+]=[N-])[C@@H](CO)O2)c(=O)[nH]c1=O [ZIDOVUDINE],,,,,,0.05 µg/mL,IC50 [9]: 0.001 µg/mL; IC50 (CCRF-CEM [12]): > 50 µg/mL
